Measured values pooled from the literature.
Lines come from different studies, so protocols differ.
Target: Insulin receptor (INSR, Homo sapiens, UniProt P06213)

The remaining activity of CC(C)(C)c1cc(C=C(C#N)C#N)cc(Br)c1O is reported as 105% (enzyme activity, inhibitor; 0.5 µM).
C[C@H](C(=O)N[C@H]1COc2ccccc2[C@@H]1S(C)(=O)=O)c1ccc(F)cc1 has an inhibition of -14% (enzyme activity, inhibitor; 10 µM).
For Cc1ncc(C)n2nc(/C=C/c3nc(N4CCCC4)cc(N4CCOCC4)n3)nc12, the inhibition was 37% (enzyme activity, inhibitor; 10 µM).
With O=c1[nH]c2ccccc2n1C1CCN(Cc2ccc(-c3[nH]c4cc5ncnc5cc4nc3-c3ccccc3)cc2)CC1 the remaining signal was 102% (cell-free assay; 0.5 µM).
With COc1ncccc1-c1cnn2ccc(N3CCN(C(=O)OC(C)C)CC3)nc12 the remaining binding was 95% (binding, competition with immobilised ligand; 1 µM).
The inhibition of Cn1cc(-c2cccc(N3CCc4c(sc5c4CC(C)(C)C5)C3=O)c2CO)cc(Nc2ccncn2)c1=O is reported as 6% (enzyme activity, inhibitor; 1 µM).
Cn1cncc1[C@@](O)(COc1ccc(C#N)cc1-c1ccc(OC(F)(F)F)cc1)c1ccc(C#N)cc1 has a remaining binding of 84% (cell-free assay, competition with immobilised ligand; 1 µM).
c1ccc(C(NCCNC(c2ccccc2)c2ccccc2)c2ccccc2)cc1 gave an inhibition of -6% (enzyme activity, inhibitor; 10 µM).
For C#Cc1n[nH]c2c(-c3cn([C@@H](C)c4ccccn4)c(=O)[nH]c3=O)cc(F)cc12, the inhibition was 9% (enzyme activity, inhibitor; 0.1 µM).
N#CC1(c2ccccn2)CCN(Cc2cc(C(=O)O)c(=O)n3ccccc23)CC1 gave a remaining binding of 74% (cell-free assay, competition with immobilised ligand; 1 µM).
For Cc1nn(C)cc1-c1nc2c(N3CCN(Cc4ccc(Cl)cc4)CC3)c(Cl)cnc2[nH]1, the remaining binding was 100% (binding, competition with immobilised ligand; 1 µM).
With Cn1cc(-c2cc(F)cc(N3CCn4c(cc5c4CCCC5)C3=O)c2CO)cc(Nc2ccc(N3CCN(C4COC4)CC3)cn2)c1=O the inhibition was 8% (enzyme activity, inhibitor; 0.1 µM).
For Nc1ncc(-c2nc(N3CCOCC3)nc(N3CCOCC3)n2)c(C(F)F)n1, the remaining binding was 50% (cell-free assay, competition with immobilised ligand; 10 µM).
For C#Cc1n[nH]c2c(-c3cn([C@@H](C)c4ccccc4)c(=O)[nH]c3=O)cc(F)cc12, the inhibition was 7.7% (enzyme activity, inhibitor; 0.1 µM).
O=C(Nc1cccnn1)N1CCN([C@@H]2CCOc3cc(C(F)(F)F)ccc32)CC1 has an inhibition of 14% (enzyme activity, inhibitor; 20 µM).
